The source of these data is paper PMC4547362 (Molecular cancer therapeutics, 2015).

Structures are written as SMILES.

One series addresses Bcr-Abl (Homo sapiens, UniProt P00519+P11274). The series can be described thus: Bcr-Abl tyrosine phosphorylation in K562 cells, immunoblot. In kind it is cell-based. For orientation: In western blotting, separated proteins are transferred to a membrane and probed.
Series [1] concerns the target Stat5a/b (Mus musculus, UniProt P42230+P42232). In kind it is cell-based. Particulars: read-out: IC50, phosphorylation of Stat5a/b; HC-11 cells, 2 h, then hPrl 30 min.
In series [2] the target is Stat5a/b (Homo sapiens, UniProt P42229+P51692). The series is described as follows: Cell-based immunoassay for tyrosine-phosphorylated Stat5a/b in T47D cells. As to conditions: read-out: IC50, phosphorylation of Stat5a/b, 2 h, then hPrl.
In the next series the target is Jak2 (Homo sapiens, UniProt O60674). The series is described as follows: Jak2 phosphorylation in CWR22Rv1 cells, immunoprecipitation and immunoblot. In kind it is cell-based.
The test system of a further series is panel of 50 kinases. The series is described as follows: Kinase activity profiling. In kind it is biochemical. As to conditions: 1 μM final concentration. In outline:
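Split-luciferase binding format, with the test compound first checked for false-positive activity against split-luciferase. Each Cfluc-kinase was co-translated with Fos-Nfluc in rabbit reticulocyte lysate at 30 C for 90 min. Lysate was incubated 30 min at room temperature with DMSO or 1 μM (final) test compound, then 1 h with a kinase-specific probe.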

The target in another series is T1, Stat5a (Homo sapiens, UniProt P42229).
T1 sequence (P42229 1-794): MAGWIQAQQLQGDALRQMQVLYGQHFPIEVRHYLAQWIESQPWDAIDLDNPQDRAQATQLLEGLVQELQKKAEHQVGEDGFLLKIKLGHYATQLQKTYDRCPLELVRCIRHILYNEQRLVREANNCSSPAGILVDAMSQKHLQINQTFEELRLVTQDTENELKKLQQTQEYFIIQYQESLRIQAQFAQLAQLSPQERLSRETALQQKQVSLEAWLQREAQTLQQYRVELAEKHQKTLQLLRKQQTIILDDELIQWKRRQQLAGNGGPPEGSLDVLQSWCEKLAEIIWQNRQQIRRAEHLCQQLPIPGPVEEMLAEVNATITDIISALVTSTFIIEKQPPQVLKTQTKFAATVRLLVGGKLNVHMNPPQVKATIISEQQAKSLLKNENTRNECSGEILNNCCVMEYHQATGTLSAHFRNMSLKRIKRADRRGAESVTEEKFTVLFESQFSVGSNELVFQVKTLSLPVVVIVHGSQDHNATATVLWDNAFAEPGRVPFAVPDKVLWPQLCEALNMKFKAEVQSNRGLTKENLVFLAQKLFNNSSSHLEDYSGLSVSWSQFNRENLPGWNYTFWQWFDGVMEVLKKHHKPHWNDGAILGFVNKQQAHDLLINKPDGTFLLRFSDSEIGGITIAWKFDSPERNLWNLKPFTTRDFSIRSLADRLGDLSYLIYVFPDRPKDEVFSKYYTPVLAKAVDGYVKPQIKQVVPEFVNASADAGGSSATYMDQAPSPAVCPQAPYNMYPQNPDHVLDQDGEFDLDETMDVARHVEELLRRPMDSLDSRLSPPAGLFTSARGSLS
The series is described as follows: Stat5a dimerization by co-immunoprecipitation in PC-3 cells. Particulars: read-out: IC50, Stat5a dimerization, FLAG- and MYC-tagged Stat5a, hPrl 10 nM 30 min. In kind it is cell-based.

In series [3] the target is Stat5a/b (Homo sapiens, UniProt P42229). The series is described as follows: EMSA of Stat5a/b binding to DNA. As to conditions: 25 μM, COS-7 cells, compared to Ctrl-treated cells. In kind it is cell-based. Summed up:
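COS-7 cells were transiently co-transfected with Stat5a and prolactin receptor plasmids, then serum-starved 10 h. They were pretreated 2 h with test compound or control compound and stimulated 30 min with 10 nM human prolactin. DNA binding was probed with the beta-casein gene Stat5 response element.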
A general note: A gel shift assay detects complexes by their altered migration in electrophoresis.

A further series addresses Stat3 (Homo sapiens, UniProt P40763). The series can be described thus: Stat3 luciferase reporter assay in LNCaP cells. In kind it is cell-based. As to conditions: 6.0 μM, IL-6 50 ng/ml 16 h. Summed up: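 LNCaP cells were co-transfected with Stat3 (0.25 μg), IL-6 receptor (0.25 μg), Stat3-luciferase reporter (0.5 μg) and a normalisation plasmid (0.025 μg). Cells were serum-starved 10 h, pretreated with 6.0 μM test compound or control compound, and stimulated 16 h with 50 ng/ml IL-6. Relative luciferase activity is reported as the mean ± S.E. of three independent experiments run in triplicate.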

A further series concerns Bcl-xL and cyclin D1. The series can be described thus: Expression of Stat5a/b target genes cyclin D1 and Bcl-xL in PC cells, immunoblot. In kind it is cell-based, human. Particulars: CWR22Rv1 and LNCaP cells, 48 h or 25 μM time course.
Another series deals with CWR22Rv1 cells. The series is described as follows: Viability of CWR22Rv1 cells after Stat5a/b shRNA or control shRNA, trypan blue. In kind it is cell-based, human. Particulars: 12.5 μM, 48 h.
The test system of series [4] is A549, CAPAN, T47D, HT1080, HepG2, COS-7, RC170N, CWR22Rv1, K562 cells. In kind it is cell-based.
The test system of another series is patient-derived PCs. The series can be described thus: Ex vivo organ explant culture of patient-derived prostate cancers. Also noted: species or system human. Particulars: 7 days ex vivo explant organ culture. In outline: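 Patient-derived prostate cancers from radical prostatectomies (n=11, Gleason 7) were grown as explant organ cultures for 7 days with test compound or control compound at set concentrations. A pre-culture zero sample was formalin-fixed for baseline nuclear Stat5a/b. Explants were scored by Stat5a/b immunohistochemistry and TUNEL.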

Stat3, sequence (P40763 whole entry): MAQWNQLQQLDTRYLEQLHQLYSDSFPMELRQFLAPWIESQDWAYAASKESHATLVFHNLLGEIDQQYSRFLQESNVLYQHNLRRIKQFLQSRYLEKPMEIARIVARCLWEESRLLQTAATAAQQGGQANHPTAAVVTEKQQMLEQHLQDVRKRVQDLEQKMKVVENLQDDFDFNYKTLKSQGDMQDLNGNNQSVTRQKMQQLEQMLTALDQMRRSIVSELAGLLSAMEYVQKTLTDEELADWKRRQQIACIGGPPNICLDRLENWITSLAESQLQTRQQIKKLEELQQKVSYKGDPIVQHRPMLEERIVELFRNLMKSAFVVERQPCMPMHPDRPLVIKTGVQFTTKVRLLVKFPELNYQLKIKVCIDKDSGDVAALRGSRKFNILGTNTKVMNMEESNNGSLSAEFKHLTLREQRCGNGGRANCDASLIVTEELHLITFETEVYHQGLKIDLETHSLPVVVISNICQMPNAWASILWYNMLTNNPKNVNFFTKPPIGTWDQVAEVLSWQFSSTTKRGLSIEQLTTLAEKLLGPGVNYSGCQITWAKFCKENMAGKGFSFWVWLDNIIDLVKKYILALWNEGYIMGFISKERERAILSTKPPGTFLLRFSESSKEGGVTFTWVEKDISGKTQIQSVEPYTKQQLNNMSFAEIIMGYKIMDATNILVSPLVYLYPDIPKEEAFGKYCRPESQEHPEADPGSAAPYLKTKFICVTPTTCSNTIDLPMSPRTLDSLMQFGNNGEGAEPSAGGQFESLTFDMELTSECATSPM
Stat5a/b (Mus musculus, UniProt P42230+P42232), sequence (P42230 whole entry): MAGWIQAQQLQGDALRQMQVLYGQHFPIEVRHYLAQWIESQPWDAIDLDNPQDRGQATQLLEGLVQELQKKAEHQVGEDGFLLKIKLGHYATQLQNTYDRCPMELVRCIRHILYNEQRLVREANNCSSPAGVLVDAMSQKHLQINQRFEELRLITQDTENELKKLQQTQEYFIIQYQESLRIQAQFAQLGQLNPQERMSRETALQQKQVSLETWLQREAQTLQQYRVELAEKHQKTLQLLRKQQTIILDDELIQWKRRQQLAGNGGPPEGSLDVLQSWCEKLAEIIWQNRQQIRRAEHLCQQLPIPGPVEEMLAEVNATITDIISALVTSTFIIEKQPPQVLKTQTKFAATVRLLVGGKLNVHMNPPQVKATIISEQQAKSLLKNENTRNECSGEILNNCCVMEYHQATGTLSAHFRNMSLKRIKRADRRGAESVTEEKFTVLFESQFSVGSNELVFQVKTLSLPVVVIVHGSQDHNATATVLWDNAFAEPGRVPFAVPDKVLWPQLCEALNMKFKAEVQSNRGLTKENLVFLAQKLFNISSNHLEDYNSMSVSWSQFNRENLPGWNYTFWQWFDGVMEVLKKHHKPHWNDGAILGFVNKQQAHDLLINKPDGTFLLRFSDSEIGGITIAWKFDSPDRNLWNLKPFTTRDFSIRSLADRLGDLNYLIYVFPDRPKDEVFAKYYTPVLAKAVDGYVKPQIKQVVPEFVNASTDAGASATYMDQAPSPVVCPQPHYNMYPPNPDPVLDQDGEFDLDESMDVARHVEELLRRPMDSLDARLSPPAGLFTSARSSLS
Stat5a/b (Mus musculus, UniProt P42230+P42232), sequence (P42232 whole entry): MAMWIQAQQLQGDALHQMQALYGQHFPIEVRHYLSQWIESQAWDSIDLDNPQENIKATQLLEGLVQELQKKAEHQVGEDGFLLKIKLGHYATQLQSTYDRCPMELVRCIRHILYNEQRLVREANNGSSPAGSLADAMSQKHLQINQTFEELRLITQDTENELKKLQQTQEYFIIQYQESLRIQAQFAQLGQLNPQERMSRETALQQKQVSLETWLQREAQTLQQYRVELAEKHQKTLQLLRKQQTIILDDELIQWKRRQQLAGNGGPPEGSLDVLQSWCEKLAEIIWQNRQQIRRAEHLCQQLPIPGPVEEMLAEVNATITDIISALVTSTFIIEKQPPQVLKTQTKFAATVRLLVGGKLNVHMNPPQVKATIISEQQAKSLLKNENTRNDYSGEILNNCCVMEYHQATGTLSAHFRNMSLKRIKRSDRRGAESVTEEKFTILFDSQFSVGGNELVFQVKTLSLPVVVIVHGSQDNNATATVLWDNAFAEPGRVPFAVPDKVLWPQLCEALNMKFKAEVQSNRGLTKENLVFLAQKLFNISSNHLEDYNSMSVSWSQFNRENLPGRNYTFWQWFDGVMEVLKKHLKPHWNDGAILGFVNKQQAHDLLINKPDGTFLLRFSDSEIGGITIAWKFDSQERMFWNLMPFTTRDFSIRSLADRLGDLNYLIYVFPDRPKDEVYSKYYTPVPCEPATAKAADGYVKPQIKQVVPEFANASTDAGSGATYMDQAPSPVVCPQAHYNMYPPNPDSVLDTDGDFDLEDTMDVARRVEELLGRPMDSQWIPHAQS
Jak2, sequence (O60674 whole entry): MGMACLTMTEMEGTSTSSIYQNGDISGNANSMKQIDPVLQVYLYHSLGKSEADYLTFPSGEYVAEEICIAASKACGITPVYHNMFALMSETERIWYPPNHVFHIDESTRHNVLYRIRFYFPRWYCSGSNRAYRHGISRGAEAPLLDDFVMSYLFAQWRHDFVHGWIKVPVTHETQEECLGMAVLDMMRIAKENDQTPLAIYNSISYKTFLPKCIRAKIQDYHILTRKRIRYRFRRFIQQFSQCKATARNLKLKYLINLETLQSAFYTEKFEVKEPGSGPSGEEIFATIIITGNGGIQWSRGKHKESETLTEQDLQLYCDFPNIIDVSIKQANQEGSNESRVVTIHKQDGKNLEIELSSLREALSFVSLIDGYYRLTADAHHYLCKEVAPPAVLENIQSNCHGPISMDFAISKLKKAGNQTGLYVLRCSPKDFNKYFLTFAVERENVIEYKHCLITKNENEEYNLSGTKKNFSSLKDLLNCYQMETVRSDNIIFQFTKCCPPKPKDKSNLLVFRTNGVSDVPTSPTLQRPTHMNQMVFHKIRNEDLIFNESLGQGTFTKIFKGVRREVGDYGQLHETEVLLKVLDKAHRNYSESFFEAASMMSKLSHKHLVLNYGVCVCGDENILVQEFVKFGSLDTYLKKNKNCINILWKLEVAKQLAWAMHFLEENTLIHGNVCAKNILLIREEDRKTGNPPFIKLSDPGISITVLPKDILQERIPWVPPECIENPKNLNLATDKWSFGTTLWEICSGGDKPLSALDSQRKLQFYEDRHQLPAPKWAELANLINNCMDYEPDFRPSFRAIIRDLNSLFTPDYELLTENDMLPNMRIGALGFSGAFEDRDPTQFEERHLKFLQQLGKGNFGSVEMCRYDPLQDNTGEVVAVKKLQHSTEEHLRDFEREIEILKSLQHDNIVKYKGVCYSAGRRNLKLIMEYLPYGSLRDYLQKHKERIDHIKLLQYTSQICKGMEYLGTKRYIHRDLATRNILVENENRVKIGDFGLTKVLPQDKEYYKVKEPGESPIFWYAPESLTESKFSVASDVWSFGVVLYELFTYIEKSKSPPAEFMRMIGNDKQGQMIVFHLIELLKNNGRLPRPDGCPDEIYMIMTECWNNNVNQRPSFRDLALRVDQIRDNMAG
Stat5a/b (Homo sapiens, UniProt P42229+P51692), sequence (P51692 whole entry, one chain of several): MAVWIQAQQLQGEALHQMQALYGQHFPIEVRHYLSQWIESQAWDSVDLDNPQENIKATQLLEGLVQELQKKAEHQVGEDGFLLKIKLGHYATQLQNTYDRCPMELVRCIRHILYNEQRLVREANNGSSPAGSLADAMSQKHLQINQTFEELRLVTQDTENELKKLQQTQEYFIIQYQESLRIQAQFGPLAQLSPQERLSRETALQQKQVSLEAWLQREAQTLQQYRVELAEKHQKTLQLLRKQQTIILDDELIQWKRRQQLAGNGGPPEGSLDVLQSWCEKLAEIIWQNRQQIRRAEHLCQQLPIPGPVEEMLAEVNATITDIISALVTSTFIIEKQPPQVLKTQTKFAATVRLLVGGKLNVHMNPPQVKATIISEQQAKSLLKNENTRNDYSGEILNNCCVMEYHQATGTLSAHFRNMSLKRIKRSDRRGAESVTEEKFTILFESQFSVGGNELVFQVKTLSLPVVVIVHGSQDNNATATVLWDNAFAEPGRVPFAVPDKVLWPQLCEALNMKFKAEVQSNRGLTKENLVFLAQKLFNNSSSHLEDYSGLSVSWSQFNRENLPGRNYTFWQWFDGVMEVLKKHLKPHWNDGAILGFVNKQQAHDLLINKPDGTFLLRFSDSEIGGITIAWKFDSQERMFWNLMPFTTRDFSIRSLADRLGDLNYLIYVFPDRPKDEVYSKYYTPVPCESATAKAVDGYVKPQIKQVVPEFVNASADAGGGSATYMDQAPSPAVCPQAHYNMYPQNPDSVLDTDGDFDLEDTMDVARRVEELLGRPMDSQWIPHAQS

As to `O=P(O)(O)OC[C@H]1O[C@@H](n2cnc3c(NCc4ccccc4)ncnc32)[C@H](O)[C@@H]1O` [IST5-002, N6-benzyladenosine-5-monophosphate], the “Bcr-Abl tyrosine phosphorylation levels” value at Bcr-Abl is “did not affect”. Moreover, the results for the IC50 on Stat5a/b [1], on Stat5a/b [2] and on Stat5a were 12 µM, 24.8 µM and 11 µM, respectively. For the same molecule, the “Phosphorylation of Jak2” value at Jak2 is on record as “unaffected”. For the same molecule, in the series with panel of 50 kinases, the “inhibition of kinases in a panel of 50 kinases” value is listed as “no specific inhibition”. For the same molecule, the “reduction of binding of Stat5a/b to its DNA target sequence” value on Stat5a/b [3] was “approximately 50%”. Moreover, the “transcriptional activity of Stat3” value on Stat3 is reported as “failed to block”. The “expression of Bcl-xL and cyclin D1” value with Bcl-xL and cyclin D1 is given as “reduced expression”. For the same molecule, in the series with CWR22Rv1 cells, the “viability of CWR22Rv1 cells depleted of Stat5a/b (shStat5a/b)” value is on record as “did not further affect”. The “decrease in the number of viable PC cells expressing control shRNA” value in the series with CWR22Rv1 cells (CWR22Rv1) came to 40%. Besides, the “viability of cell lines from other tissues” value in [4] (A549, CAPAN, T47D, HT1080, HepG2, COS-7) is listed as “not affected”. Besides, the “viability of cells with high Stat5a/b activation” value in series [4] (CWR22Rv1 and K562, side-by-side) was “suppressed viability”. Also, the “viability of cell lines with low or no Stat5a/b activation” value in [4] (RC170N normal prostate epithelial cell line, HT1080) is reported as “did not affect viability”. Besides, in the series with patient-derived PCs, the “patient-derived PCs that responded by extensive loss of viable epithelium” value is “Eight out of 11”. Besides, in the series on patient-derived PCs (responders), the “concentration at which loss of viable epithelium started” value came out at 25 µM.
